The record followed here is ChEMBL document CHEMBL1938298, “Synthesis and characterization of [¹²⁵I]2-iodo N-[(S)-{(S)-1-methylpiperidin-2-yl}(phenyl)methyl]3-trifluoromethyl-benzamide as novel imaging probe for glycine transporter 1” (Bioorg Med Chem, 2011).

Each structure is given as a SMILES string. Calls of active or inactive are those of the source. The rule behind the calls is not given here.

The target in data set [1] is T1, Sodium- and chloride-dependent glycine transporter 1 (Rattus norvegicus) (UniProt P28572).
T1 sequence (whole entry): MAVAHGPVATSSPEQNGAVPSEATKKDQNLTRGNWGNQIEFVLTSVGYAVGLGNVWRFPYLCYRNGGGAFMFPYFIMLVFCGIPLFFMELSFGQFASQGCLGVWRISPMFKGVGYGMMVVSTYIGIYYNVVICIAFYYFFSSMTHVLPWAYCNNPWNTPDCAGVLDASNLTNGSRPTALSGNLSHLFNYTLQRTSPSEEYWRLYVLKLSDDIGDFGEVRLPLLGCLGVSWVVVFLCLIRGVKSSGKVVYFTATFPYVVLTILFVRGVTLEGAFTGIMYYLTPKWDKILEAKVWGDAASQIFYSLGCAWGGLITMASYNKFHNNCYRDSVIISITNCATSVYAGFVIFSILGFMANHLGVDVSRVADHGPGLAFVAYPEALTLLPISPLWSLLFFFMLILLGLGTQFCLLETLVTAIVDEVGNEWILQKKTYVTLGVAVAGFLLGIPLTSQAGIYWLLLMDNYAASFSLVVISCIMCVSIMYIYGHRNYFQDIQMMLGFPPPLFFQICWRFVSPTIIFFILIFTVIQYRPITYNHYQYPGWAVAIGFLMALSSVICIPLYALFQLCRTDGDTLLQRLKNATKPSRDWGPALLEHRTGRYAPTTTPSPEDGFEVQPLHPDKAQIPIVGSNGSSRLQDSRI
In words: Binding affinity to GlyT1 in rat brain cerebellum at 0.03 to 0.04 nM preincubated for 20 mins in binding buffer before compound addition measured after 30 mins by autoradiography in presence of 1 mM GlyT1 substrate glycine relative to control. It counts as tissue-based. As to conditions: tested as the 125I-labelled form. An outline of the steps:
(§1)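 Rat brain sagittal sections (20 µm) preincubated 20 min at 25 °C in Tris-HCl buffer pH 7.5 (NaCl, KCl, MgCl2, CaCl2), then 30 min at 25 °C with [125I] tracer (100 kBq, 0.03–0.04 nM) plus competitor (10 µM; glycine 1 or 10 mM). Cold washes, imaging plate 3 days, ROI PSL minus background per mm². % control from ≥triplicate slices, three rats.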

The target in data set [2] is T1, Sodium- and chloride-dependent glycine transporter 1 (Rattus norvegicus). In words: Binding affinity to GlyT1 in rat brain cerebral cortex at 0.03 to 0.04 nM preincubated for 20 mins in binding buffer before compound addition measured after 30 mins by autoradiography in presence of 0.01 mM NMDA receptor glycine site antagonist L-701,324 relative to control. It is filed as tissue-based. As to conditions: tested as the 125I-labelled form. An outline of the steps:
as §1

The target is the same in data set [3]. In words: Binding affinity to GlyT1 in rat brain hippocampus at 0.03 to 0.04 nM preincubated for 20 mins in binding buffer before compound addition measured after 30 mins by autoradiography in presence of 0.01 mM GlyT2 inhibitor ORG25543 relative to control. As to conditions: tested as the 125I-labelled form. It is filed as tissue-based. An outline of the steps: as §1

Data set [4] has as its system Mus musculus. Nature of the data set: In vivo binding affinity to GlyT1 in ddY mouse brain hippocampus at 33.3 kBq, iv after 60 mins in presence of SSR504734 2 mg/kg, iv administered 15 mins prior to compound administration relative to control. Further details: dose 2 mg/kg. It counts as functional, organism-based. The settings on record: tested as the 125I-labelled form. The method, boiled down: (§2)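 Male ddY mice (6 W, 30–35 g) were given [125I]5 (ca. 33.3 kBq, 0.1 mL) iv via tail vein. Blocker (2 mg/kg in 30% DMSO/saline) was given iv 15 min before the tracer. Mice were killed 30 or 60 min after injection and the brain regions were dissected and weighed. Gamma counting gave % dose/g, compared with control; n = 5–6.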

In data set [5] the target is T1, Sodium- and chloride-dependent glycine transporter 1 (Rattus norvegicus). Nature of the data set: Binding affinity to GlyT1 in rat brain cerebellum at 0.03 to 0.04 nM preincubated for 20 mins in binding buffer before compound addition measured after 30 mins by autoradiography in presence of 0.01 mM GlyT1 inhibitor ALX5407 relative to control. It counts as tissue-based. As to conditions: tested as the 125I-labelled form. The method, boiled down:
as §1

For data set [6] the target is unchanged. Nature of the data set: Binding affinity to GlyT1 in rat brain medullary region at 0.03 to 0.04 nM preincubated for 20 mins in binding buffer before compound addition measured after 30 mins by autoradiography in presence of 10 mM GlyT1 substrate glycine relative to control. It counts as tissue-based. As to conditions: tested as the 125I-labelled form. An outline of the steps: as §1

Data set [7] shares this target. In words: Binding affinity to GlyT1 in rat brain thalamus at 0.03 to 0.04 nM preincubated for 20 mins in binding buffer before compound addition measured after 30 mins by autoradiography in presence of 0.01 mM GlyT1 inhibitor ALX5407 relative to control. The settings on record: tested as the 125I-labelled form. It counts as tissue-based.
Data set [8] has the same target. Nature of the data set: Binding affinity to GlyT1 in rat brain midbrain at 0.03 to 0.04 nM preincubated for 20 mins in binding buffer before compound addition measured after 30 mins by autoradiography in presence of 0.01 mM GlyT1 inhibitor HPCP relative to control. It is filed as tissue-based. The settings on record: tested as the 125I-labelled form. An outline of the steps: as §1

Data set [9] has the same target. In words: Binding affinity to GlyT1 in rat brain hippocampus at 0.03 to 0.04 nM preincubated for 20 mins in binding buffer before compound addition measured after 30 mins by autoradiography in presence of 1 mM GlyT1 substrate glycine relative to control. It is filed as tissue-based. The settings on record: tested as the 125I-labelled form. The method, boiled down: as §1

For data set [10] the target is unchanged. Nature of the data set: Binding affinity to GlyT1 in rat brain midbrain at 0.03 to 0.04 nM preincubated for 20 mins in binding buffer before compound addition measured after 30 mins by autoradiography in presence of 0.01 mM GlyT1 inhibitor SSR504734 relative to control. It is filed as tissue-based. As to conditions: tested as the 125I-labelled form. The method, boiled down: as §1

In data set [11] the test system is Mus musculus. In words: In vivo binding affinity to GlyT1 in ddY mouse brain striatum at 33.3 kBq, iv after 60 mins in presence of nonradioactive compound 2 mg/kg, iv administered 15 mins prior to compound administration relative to control. Further details: dose 2 mg/kg. It is filed as functional, organism-based. The settings on record: tested as the 125I-labelled form.

Data set [12] concerns Spleen. In words: Drug uptake in ddY mouse spleen at 11.1 kBq, iv after 180 min by gamma counting. It counts as ADME, organism-based. As to conditions: in vivo, 3 h. An outline of the steps:
(§3)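 Male ddY mice (6 weeks, 30–35 g) were given about 11.1 kBq of [125I]tracer in 0.1 mL i.v. via the tail vein. At each time point the animals were killed and organs dissected, weighed and gamma-counted. Uptake is expressed as % injected dose per gram of tissue, mean ± SD, n = 5–6.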

Data set [13] deals with Mus musculus. In words: In vivo binding affinity to GlyT1 in ddY mouse brain thalamus at 33.3 kBq, iv after 30 mins in presence of nonradioactive compound 2 mg/kg, iv administered 15 mins prior to compound administration relative to control. It is filed as functional.
Data set [14] concerns Nucleic Acid. Nature of the data set: Ratio of drug level in brain to blood in ddY mouse at 11.1 kBq, iv after 30 min by gamma counting. It is filed as ADME, organism-based. As to conditions: 0.5 h.
The subject of data set [15] is Kidney. In words: Drug uptake in ddY mouse kidney at 11.1 kBq, iv after 0.5 min by gamma counting. It counts as ADME, organism-based. As to conditions: in vivo. An outline of the steps: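 Male ddY mice (6 weeks, 30–35 g) received about 11.1 kBq [125I]tracer in 0.1 mL i.v. via tail vein. Killed at set times, organs dissected and weighed, radioactivity gamma counted. Reported as % injected dose/g tissue, mean ± SD, n = 5–6.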

Data set [16] relates to Kidney. In words: Drug uptake in ddY mouse kidney at 11.1 kBq, iv after 5 min by gamma counting. It counts as ADME, organism-based. The settings on record: in vivo. The method, boiled down:
as §3

Data set [17] concerns Mus musculus. In words: In vivo binding affinity to GlyT1 in ddY mouse brain medullary region at 33.3 kBq, iv after 30 mins in presence of N-Me-SSR504734 2 mg/kg, iv administered 15 mins prior to compound administration relative to control. It is filed as functional, Medulla of organ. An outline of the steps: as §2

On to `CN1CCCC[C@H]1[C@@H](NC(=O)c1cccc(C(F)(F)F)c1I)c1ccccc1`, for which the Activity in data set [1] stood at 97.4%; in [2] it was 92.5%; in [3] it was 105%; in data set [5] it was 43.1%; in data set [6], 61.2%; in data set [7] it was 33.2%. In addition, the Activity in data set [8] is 19.7%; in [9] it was 108%; in data set [10], 28.9%. In [4], the result was inactive. Further, the result in data set [11] was Active.
`CN1CCCC[C@H]1[C@@H](NC(=O)c1cccc(C(F)(F)F)c1[125I])c1ccccc1`: the Drug uptake in data set [12] is on record as 3.41 % ID/g; in data set [15] it was 4.05 % ID/g; in [16], 10.71 % ID/g. Moreover, the Activity in [13] came out at 45%; in data set [17], 59%. For the same compound, the Ratio in [14] is 2.46.
